This is an account of results in ChEMBL document CHEMBL3861996, “Arylsulfonamide derivatives of (aryloxy)ethyl pyrrolidines and piperidines as α1-adrenergic receptor antagonist with uro-selective activity” (Bioorg Med Chem, 2016).

The target in experiment [1] is T1, Adrenergic receptor alpha-1 (Rattus norvegicus, UniProt P15823+P23944+P43140).
T1 sequence (P15823 whole entry): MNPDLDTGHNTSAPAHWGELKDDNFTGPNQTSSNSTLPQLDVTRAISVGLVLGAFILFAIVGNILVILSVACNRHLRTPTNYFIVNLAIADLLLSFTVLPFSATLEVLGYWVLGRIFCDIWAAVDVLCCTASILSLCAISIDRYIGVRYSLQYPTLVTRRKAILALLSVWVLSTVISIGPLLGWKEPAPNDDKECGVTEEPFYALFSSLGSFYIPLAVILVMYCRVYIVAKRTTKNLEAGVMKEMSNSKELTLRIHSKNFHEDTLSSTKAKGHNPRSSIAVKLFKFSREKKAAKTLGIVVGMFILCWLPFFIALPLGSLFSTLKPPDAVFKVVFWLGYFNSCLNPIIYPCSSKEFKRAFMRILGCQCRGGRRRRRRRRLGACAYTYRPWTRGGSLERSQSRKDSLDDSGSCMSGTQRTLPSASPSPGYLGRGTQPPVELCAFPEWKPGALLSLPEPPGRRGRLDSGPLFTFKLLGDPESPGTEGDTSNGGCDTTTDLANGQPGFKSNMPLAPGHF
T1 sequence (P23944 whole entry): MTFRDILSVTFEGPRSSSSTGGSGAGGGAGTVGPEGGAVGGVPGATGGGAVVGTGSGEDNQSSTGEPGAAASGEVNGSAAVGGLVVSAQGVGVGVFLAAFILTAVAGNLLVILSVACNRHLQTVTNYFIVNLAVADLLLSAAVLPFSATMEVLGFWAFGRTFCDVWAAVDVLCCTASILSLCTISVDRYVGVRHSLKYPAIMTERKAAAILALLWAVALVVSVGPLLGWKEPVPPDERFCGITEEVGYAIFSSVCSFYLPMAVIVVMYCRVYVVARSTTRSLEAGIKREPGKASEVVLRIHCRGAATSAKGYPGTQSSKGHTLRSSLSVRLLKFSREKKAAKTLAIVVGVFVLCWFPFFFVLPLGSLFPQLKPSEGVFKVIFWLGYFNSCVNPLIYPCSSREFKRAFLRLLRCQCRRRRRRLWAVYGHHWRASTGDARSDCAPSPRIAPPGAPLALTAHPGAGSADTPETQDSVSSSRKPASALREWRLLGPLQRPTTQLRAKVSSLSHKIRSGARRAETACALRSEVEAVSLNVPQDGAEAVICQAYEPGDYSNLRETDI
T1 sequence (P43140 whole entry): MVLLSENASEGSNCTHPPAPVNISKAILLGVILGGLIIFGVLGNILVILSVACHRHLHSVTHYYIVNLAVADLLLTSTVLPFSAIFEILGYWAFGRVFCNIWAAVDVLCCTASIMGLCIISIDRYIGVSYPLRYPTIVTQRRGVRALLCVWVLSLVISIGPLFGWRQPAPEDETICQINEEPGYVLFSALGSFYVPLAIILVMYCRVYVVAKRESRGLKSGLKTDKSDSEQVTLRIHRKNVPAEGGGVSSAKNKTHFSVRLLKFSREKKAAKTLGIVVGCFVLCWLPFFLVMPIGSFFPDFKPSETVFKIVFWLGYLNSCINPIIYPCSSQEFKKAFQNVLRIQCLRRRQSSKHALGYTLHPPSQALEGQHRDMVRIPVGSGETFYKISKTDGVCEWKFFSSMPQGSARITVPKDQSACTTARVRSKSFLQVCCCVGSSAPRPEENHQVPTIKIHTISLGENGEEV
Nature of the experiment: Displacement of [3H]-Prazosin from alpha1 adrenergic receptor in rat brain cerebral cortex membranes by liquid scintillation counting analysis. Type of experiment: cell membranes, Membrane. Summed up: (§1)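 Rat cerebral cortex homogenized in ice-cold 50 mM Tris–HCl (pH 7.6), spun at 20,000 g for 20 min (0–4 °C), resuspended and spun again. Membranes incubated with 0.2 nM [3H]-prazosin (α1) or 2 nM [3H]-clonidine (α2) and seven to eight compound concentrations (10^-11 to 10^-4 M). Non-specific binding defined with 10 µM phentolamine (prazosin) or 10 µM clonidine (clonidine). Ended by GF/C filtration, counted by liquid scintillation. Run in duplicate; Ki from two independent experiments.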

Experiment [2] deals with T2, Adrenergic receptor alpha-2 (Rattus norvegicus, UniProt P22086+P19328+P22909).
T2 sequence (P22086 whole entry): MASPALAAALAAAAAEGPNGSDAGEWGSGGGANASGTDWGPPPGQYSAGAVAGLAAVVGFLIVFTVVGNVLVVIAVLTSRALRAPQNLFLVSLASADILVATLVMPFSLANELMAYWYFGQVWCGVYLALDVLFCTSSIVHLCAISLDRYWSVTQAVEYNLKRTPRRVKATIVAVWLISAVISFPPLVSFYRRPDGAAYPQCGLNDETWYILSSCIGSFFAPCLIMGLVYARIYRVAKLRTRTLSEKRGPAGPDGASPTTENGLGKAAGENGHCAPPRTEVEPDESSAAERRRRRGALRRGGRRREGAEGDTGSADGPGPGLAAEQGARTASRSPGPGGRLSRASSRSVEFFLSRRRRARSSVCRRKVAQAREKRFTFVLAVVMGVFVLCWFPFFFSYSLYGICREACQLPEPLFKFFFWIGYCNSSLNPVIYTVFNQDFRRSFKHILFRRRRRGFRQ
T2 sequence (P19328 whole entry): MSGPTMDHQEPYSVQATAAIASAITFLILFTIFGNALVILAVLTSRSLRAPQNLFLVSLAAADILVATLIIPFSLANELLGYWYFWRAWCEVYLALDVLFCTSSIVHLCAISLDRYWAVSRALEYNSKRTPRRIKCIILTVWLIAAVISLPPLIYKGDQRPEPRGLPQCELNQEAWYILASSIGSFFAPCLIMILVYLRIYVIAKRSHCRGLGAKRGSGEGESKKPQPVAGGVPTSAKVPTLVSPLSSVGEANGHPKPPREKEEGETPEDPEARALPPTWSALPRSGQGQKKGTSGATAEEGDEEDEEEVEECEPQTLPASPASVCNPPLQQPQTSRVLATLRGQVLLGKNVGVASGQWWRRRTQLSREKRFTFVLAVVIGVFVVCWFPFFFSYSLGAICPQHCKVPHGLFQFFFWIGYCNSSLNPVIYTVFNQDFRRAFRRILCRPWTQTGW
T2 sequence (P22909 whole entry): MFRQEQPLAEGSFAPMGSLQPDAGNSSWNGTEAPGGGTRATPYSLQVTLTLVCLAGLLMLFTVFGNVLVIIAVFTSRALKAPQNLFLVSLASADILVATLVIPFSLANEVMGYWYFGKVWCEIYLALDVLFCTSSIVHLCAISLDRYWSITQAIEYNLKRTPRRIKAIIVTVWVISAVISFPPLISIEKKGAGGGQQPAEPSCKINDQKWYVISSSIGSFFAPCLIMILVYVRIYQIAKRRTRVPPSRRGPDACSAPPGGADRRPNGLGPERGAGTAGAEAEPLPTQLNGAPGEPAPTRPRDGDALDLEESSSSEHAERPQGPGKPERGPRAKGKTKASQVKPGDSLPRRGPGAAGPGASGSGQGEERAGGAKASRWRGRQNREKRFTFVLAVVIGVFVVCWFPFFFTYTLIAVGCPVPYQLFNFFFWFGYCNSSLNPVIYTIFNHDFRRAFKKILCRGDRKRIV
Put plainly: Displacement of [3H]-Clonidine from alpha2 adrenergic receptor in rat brain cerebral cortex membranes by liquid scintillation counting analysis. Format: cell membranes, Membrane. Summed up:
as §1
On the technique in general: In a radioligand displacement assay an active substance lowers the binding of a labelled ligand.

By Ki is commonly meant the dissociation constant of the complex between target and ligand, obtained from inhibition or displacement. Low readings indicate a stronger hold on the target, high ones a looser hold on the target. On to `COc1ccccc1OCCN1CCC(CNS(=O)(=O)c2cncc3ccccc23)CC1`, for which the Ki is reported as 90 nM in experiment [1] and 695 nM in experiment [2].

Consider `CC(C)Oc1ccccc1OCCN1CCC(CNS(=O)(=O)c2cccc(Cl)c2F)CC1`, for which the Ki turned out to be 71 nM in experiment [1] and 1212 nM in experiment [2].

In the case of `COc1ccccc1OCCN1CCC(NS(=O)(=O)c2cncc3ccccc23)CC1`, the Ki in experiment [1] is listed as 52 nM; in experiment [2], 297 nM.

With `COc1ccc(S(=O)(=O)NCC2CCN(CCOc3ccccc3OC)CC2)cc1OC`, the figures for the Ki in experiment [1] and in experiment [2] were 81 nM and 644 nM, respectively.

Take `CC(C)Oc1ccccc1OCCN1CCC(CNS(=O)(=O)c2cccc3cccnc23)CC1`: the values for the Ki in experiment [1] and in experiment [2] were 95 nM and 947 nM, respectively.

Regarding `COc1ccccc1OCCN1CCC(CNS(=O)(=O)c2cccc(Cl)c2)CC1`, the Ki in experiment [1] is recorded as 46 nM; in experiment [2] it was 439 nM.

Consider `COc1ccccc1OCCN1CCC(CNS(=O)(=O)c2cc(Cl)ccc2F)CC1`, for which the Ki in experiment [1] amounted to 56 nM; in experiment [2], 1345 nM.

Consider `COc1ccc(S(=O)(=O)NC2CCN(CCOc3ccccc3OC)CC2)cc1OC`, for which the values for the inhibition constant Ki in experiment [1] and in experiment [2] were 99 nM and 2140 nM, respectively.

For the compound `COc1ccccc1OCCN1CCC(CNS(=O)(=O)c2cccc(Cl)c2F)CC1`, the Ki in experiment [1] was found to be 48 nM; in experiment [2], 678 nM.
